Assay results reported in ChEMBL document CHEMBL1126280, “Development of a novel series of styrylquinoline compounds as high-affinity leukotriene D4 receptor antagonists: synthetic and structure-activity studies leading to the discovery of (+-)-3-[[[3-[2-(7-chloro-2-quinolinyl)-(E)-ethenyl]phenyl][[3- (dimethylamino)-3-oxopropyl]thio]methyl]thio]propionic …” (J Med Chem, 1992).

Legend:
[1] = biological target: T1, Cysteinyl leukotriene receptor 1 (Cavia porcellus) (UniProt Q2NNR5); assay: In vitro inhibition of [3H]LTD4 binding to guinea pig lung membranes at 1 uM; type: functional, tissue-based; settings: Membrane
T1 sequence (whole entry): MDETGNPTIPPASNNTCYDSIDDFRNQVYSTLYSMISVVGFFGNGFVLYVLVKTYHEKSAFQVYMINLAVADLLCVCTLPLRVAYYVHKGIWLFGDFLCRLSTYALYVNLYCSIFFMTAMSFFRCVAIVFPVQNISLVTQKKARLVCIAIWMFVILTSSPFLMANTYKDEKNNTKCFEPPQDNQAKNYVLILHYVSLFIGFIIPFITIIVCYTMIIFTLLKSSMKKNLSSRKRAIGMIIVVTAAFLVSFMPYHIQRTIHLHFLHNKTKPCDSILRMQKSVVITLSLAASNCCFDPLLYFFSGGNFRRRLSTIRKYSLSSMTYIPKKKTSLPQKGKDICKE

Cavia porcellus = assay: Compound was evaluated in vivo for its effective dose against bronchoconstriction induced by LTD4 (0.2 ug/kg, iv) in anesthetized guinea pigs followed by id administration; type: functional
In short: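 Anesthetized guinea pigs were dosed once intraduodenally and challenged with LTD4 (0.2 μg/kg iv) 10, 30 and 50 min later. The effective dose is the minimum id dose giving over 50% inhibition of bronchoconstriction within 50 min. The number of experiments is reported with each value.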

[2] = biological target: T2, Cysteinyl leukotriene receptor 1 (Cavia porcellus, UniProt Q2NNR5); assay: (§1) In vitro inhibition of [3H]LTD4 binding to guinea pig lung membranes; type: functional, tissue-based, Membrane
T2 sequence (Q2NNR5 whole entry): T1 sequence (whole entry)

Rattus norvegicus [3] = assay: Compound was evaluated in vivo for inhibition of dyspnea induced by a 5 min aerosol of ovalbumin in 6 hyperreactive rats for each of three doses; type: functional
In short: (§2)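 Oral dosing in hyperreactive rats. Dyspnea was provoked by a 5 min ovalbumin aerosol. Six rats were used at each of three doses. The ED50 was derived from the percent inhibition of dyspnea across those doses.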

[4] = biological target: T2, Cysteinyl leukotriene receptor 1; assay: as §1; type: tissue-based, Membrane
Rattus norvegicus [5] = assay: Compound was evaluated in vivo for inhibition of dyspnea induced by a 5 min aerosol of ovalbumin in six hyperactive rats for each of three doses; type: functional; in short: as §2
Rattus norvegicus [6] = assay: Compound was evaluated in vivo for inhibition of dyspnea induced by a 5 min aerosol of ovalbumin in 6 hyperreactive rats at dose of 1.5 mg/Kg; type: functional
In short: (§3)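 Oral single-dose test in hyperreactive rats, six animals, with dyspnea provoked by a 5 min ovalbumin aerosol. The value is the percent inhibition of dyspnea at the one stated dose.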

Rattus norvegicus [7] = assay: Compound was evaluated in vivo for inhibition of dyspnea induced by a 5 min aerosol of ovalbumin in 6 hyperreactive rats at dose of 0.5 mg/Kg; type: functional; in short: as §3

| IC50 [4] [nM] | SMILES | Effective dose (Cavia porcellus) [mg/kg] | also measured |
| --- | --- | --- | --- |
| – | CC(Oc1cccc(Sc2ccc3ccc(Cl)cc3n2)c1)C(=O)O (stereo unspecified) | – | inhibition [1]: 24% |
| – | COC(=O)COc1cccc(/C=C/c2ccc3cc(C)ccc3n2)c1 | >10 | IC50 [2]: 930 nM |
| – | CCOC(=O)CCCOc1cccc(/C=C/c2ccc3ccccc3n2)c1 | 5 | ED50 (Rattus norvegicus [3]): 1.5 mg/kg |
| 2.2 | O=C(O)CCSC(SCCC(=O)N1CCOCC1)c1cccc(/C=C/c2ccc3ccc(Cl)cc3n2)c1 (stereo unspecified) | – | Effective dose (Rattus norvegicus [3]): 0.15 mg/kg; Inhibition (Rattus norvegicus [5]): 43% |
| 440 | O=C(O)CCSC(SCCC(=O)O)c1cccc(NC(=O)c2ccc3ccccc3n2)c1 | – | – |
| 3300 | C(=C\c1ccc2ccccc2n1)/c1ccncc1 | – | – |
| – | O=C([O-])CCCOc1cccc(/C=C/c2ccc3cc(Cl)ccc3n2)c1.[Na+] | 5 | inhibition in vivo at 1.5 mg/kg (Rattus norvegicus [6]): 40% |
| – | COC(=O)COc1cccc(/C=C/c2ccc3ccccc3n2)c1 | 10 | ED50 (Rattus norvegicus [3]): 2 mg/kg |
| 60 | CN(C)CCSC(SCCC(=O)O)c1cccc(/C=C/c2ccc3ccc(Cl)cc3n2)c1 (stereo unspecified) | – | – |
| – | O=C([O-])CCCOc1cccc(/C=C/c2ccc3c(Cl)cccc3n2)c1.[Na+] | >5 | – |
| 57 | O=C(O)CCSC(SCCC(=O)O)c1cccc(CCc2ccc3ccc(Cl)cc3n2)c1 | – | – |
| 6000 | C(=C\c1ccc2ccccc2n1)/c1cccnc1 | – | – |
| – | O=C([O-])CCCOc1cccc(/C=C/c2ccc3ccc(Cl)cc3n2)c1.[Na+] | 2.5 | inhibition in vivo at 0.5 mg/kg (Rattus norvegicus [7]): 41% |
| – | O=C(O)CCCOc1cccc(/C=C/c2ccc3ccccc3c2)c1 | – | inhibition [1]: 11% |
| – | O=C([O-])CCCOc1cccc(/C=C/c2ccc3cc(Cl)c(Cl)cc3n2)c1.[Na+] | 1 | ED50 (Rattus norvegicus [3]): 0.5 mg/kg |
| – | CCCC/C=C/c1ccc2nc(/C=C/c3cccc(OCC(=O)OC)c3)ccc2c1 | – | inhibition [1]: 12% |
| 89 | CN(C)C(=O)CCSC(SCCC(=O)O)c1cccc(SCc2ccc3ccc(Cl)cc3n2)c1 (stereo unspecified) | – | – |
| 0.8 | CN(C)C(=O)CCSC(SCCC(=O)O)c1cccc(/C=C/c2ccc3ccc(Cl)cc3n2)c1 (stereo unspecified) [MK-571] | 0.1 | ED50 (Rattus norvegicus [3]): 0.07 mg/kg |
| 13.6 | O=C(O)CCSC(SCCC(=O)O)c1cccc(OCc2ccc3ccc(Cl)cc3n2)c1 | – | – |
| 0.3 | NC(=O)CCSC(SCCC(=O)O)c1cccc(/C=C/c2ccc3ccc(Cl)cc3n2)c1 (stereo unspecified) | 0.5 | – |
| – | O=C(O)CCSC(SCCC(=O)O)c1cccc(/C=C/c2ccc3ccc(Cl)cc3n2)c1 | 0.5 | ED50 (Rattus norvegicus [3]): 0.1 mg/kg |
| 32 | O=C(O)CCSC(SCCC(=O)O)c1cccc(C2CC2c2ccc3ccc(Cl)cc3n2)c1 (stereo unspecified) | – | – |
| 6000 | C(=C\c1ccc2ccccc2n1)/c1ccccc1 | – | – |
| 250 | O=C(O)CCSC(SCCC(=O)O)c1cccc(CCCc2ccc3ccc(Cl)cc3n2)c1 | – | – |
